# Test results: ChEMBL document CHEMBL4152196, “Design, synthesis and biological evaluation of novel trimethylangelicin analogues targeting nuclear factor kB (NF-kB)” (Eur J Med Chem, 2018)
# Activity calls are given as the source filed them. The calls are words filed in the database; no cut-off is given here.
# Legend:
# [1] = Inhibition of NF-kappaB (unknown origin) assessed as decrease in NF-kappaB/DNA interaction using 32P-labeled target NF-kappaB double-stranded oligonucleotide after 30 mins by EMSA; set-up: species or system Homo sapiens
# Summary of the method: (§1)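 Purified NF-κB p50 (0.1 µl/20 µl, 50 gsu) was combined with 0.25 ng of ³²P-labeled double-stranded NF-κB consensus oligonucleotide. Bound 30 min at room temperature, then run on 6% polyacrylamide in 0.25× TBE at 200 V. IC₅₀ is 50% inhibition of the complex.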
# [2] = test system: IB3-1; assay: Antiproliferative activity against human IB3-1 cells after 2 days by cell counting analysis; format: cell-based; details: IB3-1, 48 h
# Summary of the method: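 IB3-1 cells from a CF patient (ΔF508/W1282X), immortalized with adeno12/SV40, grown in LHC-8 with 5% FBS and no gentamycin at 37°C/5% CO₂. Treated at 12.5, 25, 50, 100, 200 and 800 µM. Cells counted by Coulter counter after 2 days, with untreated cells in log phase. IC₅₀ is the concentration giving 50% inhibition of cell growth.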
# [3] = test system: K562; assay: Cytotoxicity against human K562 cells after 2 days by cell counting analysis; format: cell-based; details: k562, 48 h
# [4] = test system: U-251; assay: Cytotoxicity against human U251 cells after 2 days by cell counting analysis; format: cell-based; details: u-251, 48 h
# [5] = test system: Salmon testes DNA; assay: Induction of damage in salmon testes DNA at 100 uM in presence of 2.5 to 7.5 J/cm2 UVA irradiation by ethidium bromide dye-based agarose gel electrophoresis analysis; format: nucleic-acid assay; details: salmonidae
# [6] = test system: Salmon testes DNA; assay: Binding affinity to salmon testes DNA assessed as furocoumarin-pyrimidine base formation in presence of 15 J/cm2 UVA light irradiation by TLC analysis; format: nucleic-acid assay; details: Salmonidae
# [7] = test system: Salmonella typhimurium; assay: Genotoxicity in Salmonella typhimurium TA98 assessed as revertant colonies at 5 uL/plate in absence of Sprague-Dawley rat S9 metabolic activation after 72 hrs by Ames test (reference value: 1); format: toxicity, organism-based; details: salmonella enterica subsp. enterica serovar typhimurium
# [8] = test system: Salmonella typhimurium; assay: Genotoxicity in Salmonella typhimurium TA98 assessed as revertant colonies at 10 uL/plate in absence of Sprague-Dawley rat S9 metabolic activation after 72 hrs by Ames test (reference value: 1); format: toxicity, organism-based; details: salmonella enterica subsp. enterica serovar typhimurium
# [9] = test system: Salmonella typhimurium; assay: Genotoxicity in Salmonella typhimurium TA98 assessed as revertant colonies at 1 uL/plate in presence of Sprague-Dawley rat S9 metabolic activation after 72 hrs by Ames test (reference value: 1); format: toxicity, organism-based; details: salmonella enterica subsp. enterica serovar typhimurium
# [10] = test system: Salmonella typhimurium; assay: Genotoxicity in Salmonella typhimurium TA98 assessed as revertant colonies at 100 uL/plate in presence of Sprague-Dawley rat S9 metabolic activation after 72 hrs by Ames test (reference value: 1); format: toxicity, organism-based; details: salmonella enterica subsp. enterica serovar typhimurium
# [11] = test system: Salmonella typhimurium; assay: Genotoxicity in Salmonella typhimurium TA100 assessed as revertant colonies at 1 uL/plate in absence of Sprague-Dawley rat S9 metabolic activation after 72 hrs by Ames test (reference value: 1); format: toxicity, organism-based; details: salmonella enterica subsp. enterica serovar typhimurium
# [12] = test system: Salmonella typhimurium; assay: Genotoxicity in Salmonella typhimurium TA100 assessed as revertant colonies at 5 uL/plate in absence of Sprague-Dawley rat S9 metabolic activation after 72 hrs by Ames test (reference value: 1); format: toxicity, organism-based; details: salmonella enterica subsp. enterica serovar typhimurium
# [13] = test system: Salmonella typhimurium; assay: Genotoxicity in Salmonella typhimurium TA100 assessed as revertant colonies at 10 uL/plate in absence of Sprague-Dawley rat S9 metabolic activation after 72 hrs by Ames test (reference value: 1); format: toxicity, organism-based; details: salmonella enterica subsp. enterica serovar typhimurium
# [14] = test system: Salmonella typhimurium; assay: Genotoxicity in Salmonella typhimurium TA100 assessed as revertant colonies at 100 uL/plate in absence of Sprague-Dawley rat S9 metabolic activation after 72 hrs by Ames test (reference value: 1); format: toxicity, organism-based; details: salmonella enterica subsp. enterica serovar typhimurium
# [15] = test system: Salmonella typhimurium; assay: Genotoxicity in Salmonella typhimurium TA100 assessed as revertant colonies at 5 uL/plate in presence of Sprague-Dawley rat S9 metabolic activation after 72 hrs by Ames test (reference value: 1); format: toxicity, organism-based; details: salmonella enterica subsp. enterica serovar typhimurium
# [16] = test system: Salmonella typhimurium; assay: Genotoxicity in Salmonella typhimurium TA100 assessed as revertant colonies at 10 uL/plate in presence of Sprague-Dawley rat S9 metabolic activation after 72 hrs by Ames test (reference value: 1); format: toxicity, organism-based; details: salmonella enterica subsp. enterica serovar typhimurium
# [17] = test system: Salmonella typhimurium; assay: Genotoxicity in Salmonella typhimurium TA97A assessed as revertant colonies at 10 uL/plate in absence of Sprague-Dawley rat S9 metabolic activation after 72 hrs by Ames test (reference value: 1); format: toxicity, organism-based; details: salmonella enterica subsp. enterica serovar typhimurium
# [18] = test system: Salmonella typhimurium; assay: Genotoxicity in Salmonella typhimurium TA97A assessed as revertant colonies at 100 uL/plate in absence of Sprague-Dawley rat S9 metabolic activation after 72 hrs by Ames test (reference value: 1); format: toxicity, organism-based; details: salmonella enterica subsp. enterica serovar typhimurium
# [19] = test system: Salmonella typhimurium; assay: Genotoxicity in Salmonella typhimurium TA97A assessed as revertant colonies at 1 uL/plate in presence of Sprague-Dawley rat S9 metabolic activation after 72 hrs by Ames test (reference value: 1); format: toxicity, organism-based; details: salmonella enterica subsp. enterica serovar typhimurium
# [20] = test system: Salmonella typhimurium; assay: Genotoxicity in Salmonella typhimurium TA97A assessed as revertant colonies at 100 uL/plate in presence of Sprague-Dawley rat S9 metabolic activation after 72 hrs by Ames test (reference value: 1); format: toxicity, organism-based; details: salmonella enterica subsp. enterica serovar typhimurium
# [21] = test system: Salmonella typhimurium; assay: Genotoxicity in Salmonella typhimurium TA1535 assessed as revertant colonies at 5 uL/plate in absence of Sprague-Dawley rat S9 metabolic activation after 72 hrs by Ames test (reference value: 1); format: toxicity, organism-based; details: salmonella enterica subsp. enterica serovar typhimurium
# [22] = test system: Salmonella typhimurium; assay: Genotoxicity in Salmonella typhimurium TA1535 assessed as revertant colonies at 10 uL/plate in absence of Sprague-Dawley rat S9 metabolic activation after 72 hrs by Ames test (reference value: 1); format: toxicity, organism-based; details: salmonella enterica subsp. enterica serovar typhimurium
# [23] = test system: Salmonella typhimurium; assay: Genotoxicity in Salmonella typhimurium TA1535 assessed as revertant colonies at 1 uL/plate in presence of Sprague-Dawley rat S9 metabolic activation after 72 hrs by Ames test (reference value: 1); format: toxicity, organism-based; details: salmonella enterica subsp. enterica serovar typhimurium
# [24] = test system: Salmonella typhimurium; assay: Genotoxicity in Salmonella typhimurium TA1535 assessed as revertant colonies at 5 uL/plate in presence of Sprague-Dawley rat S9 metabolic activation after 72 hrs by Ames test (reference value: 1); format: toxicity, organism-based; details: salmonella enterica subsp. enterica serovar typhimurium
# [25] = test system: Salmonella typhimurium; assay: Genotoxicity in Salmonella typhimurium TA1535 assessed as revertant colonies at 10 uL/plate in presence of Sprague-Dawley rat S9 metabolic activation after 72 hrs by Ames test (reference value: 1); format: toxicity, organism-based; details: salmonella enterica subsp. enterica serovar typhimurium
# [26] = test system: Salmonella typhimurium; assay: Genotoxicity in Salmonella typhimurium TA1535 assessed as revertant colonies at 50 uL/plate in presence of Sprague-Dawley rat S9 metabolic activation after 72 hrs by Ames test (reference value: 1); format: toxicity, organism-based; details: salmonella enterica subsp. enterica serovar typhimurium
# [27] = test system: IB3-1; assay: Inhibition of TNF-alpha induced PDGF-B chain production in human IB3-1 cells at 1 uM preincubated for 5 hrs followed by TNF-alpha stimulation and measured after 24 hrs relative to control; format: functional
# Summary of the method: (§2)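 IB3-1 cells (CF patient, ΔF508/W1282X, adeno12/SV40-immortalized) grown in LHC-8 with 5% FBS, no gentamycin, 37°C/5% CO₂; 60% confluent monolayers seeded, compound added after 24 h, 5 h before 80 ng/ml TNF-α, then 24 h further incubation. Cytokines in supernatants measured by Bioplex 27-plex Luminex bead assay: beads, detection antibody, streptavidin–phycoerythrin, 30/30/10 min at room temperature.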
# [28] = test system: IB3-1; assay: Inhibition of TNF-alpha induced IL-15 production in human IB3-1 cells at 1 uM preincubated for 5 hrs followed by TNF-alpha stimulation and measured after 24 hrs relative to control; format: functional; summary of the method: as §2
# [29] = species on record: Homo sapiens; assay: Inhibition of NF-kappaB (unknown origin) assessed as decrease in NF-kappaB/DNA interaction at 12.5 to 100 uM using 32P-labeled target NF-kappaB double-stranded oligonucleotide after 30 mins by EMSA; summary of the method: as §1
smiles,measurement,setting,value
CCc1cc2c(C(C)C)cc(=O)oc2c2c(C)coc12,IC50,[1],7.4 µM
same,IC50,[2],> 200 µM
same,Activity,[3],Non-Toxic
same,Activity,[4],Non-Toxic
same,Activity,[5],Not Active
same,Activity,[6],inactive
same,T/C,[7],1.2
same,T/C,[8],1.3
same,T/C,[9],0.8
same,T/C,[10],0.6
same,T/C,[11],0.8
same,T/C,[12],1
same,T/C,[13],0.8
same,T/C,[14],0.9
same,T/C,[15],1.1
same,T/C,[16],1
same,T/C,[17],1.2
same,T/C,[18],1
same,T/C,[19],1
same,T/C,[20],1
same,T/C,[21],1.1
same,T/C,[22],0.9
same,T/C,[23],1.1
same,T/C,[24],0.9
same,T/C,[25],1.2
same,T/C,[26],1
same,inhibition at 1 µM,[27],> 20%
same,inhibition at 1 µM,[28],> 20%
same,inhibition,[29],Active
